Compound activity: PubChem BioAssay, Broad Institute
The full list was thinned out, with hits kept by preference.
T cruzi growth-1: blocks T. cruzi growth in NIH3T3 culture; T. cruzi beta-gal in NIH3T3, GalScreen luminescence, 90 h; inhibition, % at 8.34 µM; 5.9% of 77,000 active; AID 624255;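 active = mean inhibition above about 93%, with at least 55% of replicates each passing it, limit read from the data, passing the limit was not always enough; inconclusive = only one of those two conditions holds; inactive = neither condition holds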
GASC1 inh: inhibitors of human demethylase GASC-1 KDM4C. GST-KDM4C 2-372, H3K9me3 peptide, LANCE TR-FRET. 0.15% of 96,000 active. Q9H3R0. inhibition, % at 12.5 µM;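 active = mean replicate inhibition above about 25%, with at least 55% of replicates also reaching it, limit read from the data, passing the limit was not always enough; inconclusive = only one of those two conditions met; inactive = neither condition met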
Target sequence (Q9H3R0 2-372 limits assumed): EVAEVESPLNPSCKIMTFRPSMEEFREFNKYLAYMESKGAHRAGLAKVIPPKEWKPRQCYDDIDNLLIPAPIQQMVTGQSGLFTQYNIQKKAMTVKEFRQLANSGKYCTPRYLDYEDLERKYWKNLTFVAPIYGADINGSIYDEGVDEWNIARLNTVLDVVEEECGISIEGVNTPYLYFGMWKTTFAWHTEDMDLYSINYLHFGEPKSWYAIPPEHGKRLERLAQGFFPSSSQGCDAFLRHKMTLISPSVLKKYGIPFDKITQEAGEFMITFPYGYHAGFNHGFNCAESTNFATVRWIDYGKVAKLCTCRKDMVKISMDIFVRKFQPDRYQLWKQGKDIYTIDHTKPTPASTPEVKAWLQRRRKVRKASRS
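System: N-terminal GST-fused human GASC-1 (KDM4C) fragment, residues 2-372; amount: enzyme final amount 10 nM; incubation: reaction 30 min RT, detection step 1 h RT; medium: HEPES buffer, pH 7.5, plus ascorbate; technique: LANCE TR-FRET, Eu antibody, ULight-streptavidin, EDTA, ex 340 nm, em 618/671 nm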
IDH1 R132H inh: blocks human IDH1 R132H reductase activity; O75874; diaphorase/resazurin fluorescence, 60 min; inhibition, % at 10 µM; 0.18% of 70,000 active; AID 624101; in the data active = inhibition above about 34%; inconclusive = no clear call, values can overlap the other calls; inactive = below about 11%
T cruzi growth-2: Trypanosoma cruzi proliferation inhibition. shares compounds with T cruzi growth-1. T. cruzi beta-gal in NIH3T3, GalScreen luminescence, 90 h. inhibition, % at 8.35 µM. 72% of 5,600 active. AID 651739;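 active = mean replicate inhibition above about 95% and at least 55% of replicates individually reaching it, limit read from the data; inconclusive = only one of the two criteria is met; inactive = neither criterion is met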
T cruzi growth-3: inhibitors of T. cruzi proliferation; shares compounds with T cruzi growth-1; T. cruzi beta-gal in NIH3T3, GalScreen luminescence, 90 h; inhibition, % at 2.09 µM; 21% of 5,600 active; AID 651740;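 active = mean inhibition above about 95%, with at least 55% of replicates also reaching it, limit read from the data; inconclusive = meets just one of the two conditions; inactive = meets neither condition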
NIH3T3 tox: cytotoxicity in mouse NIH/3T3 fibroblasts | shares compounds with T cruzi growth-1 | NIH/3T3 viability, CellTiter-Glo ATP luminescence, 90 h | cytotoxicity (signal decrease), % at 8.35 µM | 14% of 5,600 active;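 active = mean signal decrease across replicates above about 35% based on untreated-well scatter, with enough replicates individually passing, limit read from the data; inconclusive = no rule stated though some were filed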
3T3 cytotox 2: kills mouse NIH/3T3 fibroblasts. NIH/3T3 viability, CellTiter-Glo ATP luminescence, 90 h. 56% of 5,600 active. inhibition, % at 24.9 µM. shares compounds with T cruzi growth-1;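 active = mean loss of cell viability signal at or above a set limit, and enough replicates individually reaching it; inconclusive = meets only the mean limit or only the replicate share; inactive = meets neither condition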
Numbers stand for hits; n = inactive; u = inconclusive; x = no result given.

SMILES | T cruzi growth-1 | GASC1 inh | IDH1 R132H inh | T cruzi growth-2 | T cruzi growth-3 | NIH3T3 tox | 3T3 cytotox 2
COc1ccccc1C(=O)Nc1ccc2c(c1)OC[C@H](C)N(CC1CC1)C[C@H](C)[C@@H](OC)CN(C)C2=O | x | n | x | x | x | x | x
CCNC(=O)[C@@H]1[C@@H](CO)[C@@H]2Cn3c(ccc(-c4ccccc4)c3=O)[C@H]1N2Cc1cccnc1 | n | n | x | x | x | x | x
COc1ccc(-c2ccc([C@H]3[C@H]4CN(C(=O)c5ccc(F)cc5)CCCCN4[C@H]3CO)cc2)cc1 | n | n | x | x | x | x | x
COc1cccc(S(=O)(=O)Nc2ccc(C(=O)Nc3ccc4c(c3)OCCO4)cc2)c1 | x | x | n | x | x | x | x
COc1ccccc1NC(=O)N1CCCCN2[C@H](CO)[C@H](c3ccc(C#Cc4ccccc4)cc3)[C@H]2C1 | n | n | x | x | x | x | x
CN1c2ccc(C#Cc3cccnc3)cc2[C@H]2[C@H](CCN2C(=O)c2cccnc2)[C@H]1CO | n | n | x | x | x | x | x
C[C@H]1CCCCO[C@H](CN(C)C(=O)Nc2ccc3c(c2)OCO3)[C@@H](C)CN([C@@H](C)CO)C(=O)c2cc(NC(=O)C3CCCCC3)ccc2O1 | n | n | n | x | x | x | x
N#C[C@H]1[C@@H](c2ccc(C#CC3CCCC3)cc2)[C@@H](CO)N1S(=O)(=O)c1ccccc1 | n | n | n | x | x | x | x
Cc1noc(C)c1NC(=O)Nc1cccc2c1O[C@@H](CN(C)Cc1ccncc1)[C@H](C)CN([C@@H](C)CO)C2=O | 110 | n | n | n | n | n | n
COC(=O)c1c(NC(=S)Nc2ccc(S(=O)(=O)NC34CC5CC(CC(C5)C3)C4)cc2)sc(C(=O)N(C)C)c1C | x | x | n | x | x | x | x
O=[N+]([O-])c1ccc(NCCNC(=S)Nc2ccc(Cl)cc2)nc1 | x | x | n | x | x | x | x
N#C[C@H]1[C@H](c2ccc(C#Cc3ccc(F)cc3)cc2)[C@H](CO)N1C(=O)Cc1ccncc1 | u | n | x | n | n | n | u
CCCC#Cc1ccc([C@@H]2[C@H](CO)N3CCCCN(S(=O)(=O)Cc4ccccc4)C[C@@H]23)cc1 | n | n | x | x | x | x | x
Cc1ccccc1-c1ccc([C@H]2[C@H]3CN(C(=O)Nc4ccccc4)CCCCN3[C@H]2CO)cc1 | 118 | n | x | 112 | n | n | 34
COC(=O)CCCCCCC(=O)N/N=C/[C@H](O)[C@@H](O)[C@H](O)[C@H](O)CO[C@H]1O[C@H](CO)[C@H](O)[C@H](O)[C@H]1O | x | x | n | x | x | x | x
COCC#Cc1ccc2c(c1)O[C@H](CN(C)Cc1ccc(F)cc1)[C@@H](C)CN([C@H](C)CO)S2(=O)=O | n | n | n | x | x | x | x
COc1cccc(-c2ccc3c(c2)[C@H]2[C@H](CCN2C(=O)C2CC2)[C@H](CO)N3)c1 | x | n | x | x | x | x | x
c1ccc2c(c1)OCC(c1nn3c(Cn4cnc5ccccc54)nnc3s1)O2 (stereo unspecified) | x | x | n | x | x | x | x
COc1ccc(S(=O)(=O)Nc2ccc3c(c2)C(=O)N([C@@H](C)CO)C[C@H](C)[C@@H](CN(C)S(=O)(=O)c2ccc(OC)cc2)OCCCC[C@H](C)O3)cc1 | u | n | n | 104 | n | n | n
Cc1onc(-c2ccccc2)c1C(=O)Nc1cccc(S(=O)(=O)N(C)C)c1 | x | x | n | x | x | x | x
CCS(=O)(=O)N1CCCCN2[C@H](C1)[C@@H](c1ccc(-c3ccccc3)cc1)[C@@H]2CO | n | n | x | x | x | x | x
C[C@H]1CN([C@@H](C)CO)S(=O)(=O)c2ccc(C#Cc3ccccc3)cc2O[C@@H]1CN(C)C(=O)Nc1ccccc1 | 119 | n | n | 102 | n | n | 40
Cc1ccc2nc(-c3cccc(NC(=O)COc4ccc([N+](=O)[O-])cc4)c3)oc2c1 | x | x | n | x | x | x | x
C[C@@H]1CN([C@@H](C)CO)C(=O)c2cc(NC(=O)Nc3ccc(F)cc3)ccc2O[C@@H](C)CCCCO[C@H]1CN(C)Cc1ccc(C(F)(F)F)cc1 | 109.5 | n | n | 99.6 | 112.2 | n | n
COc1ccc(-c2ccc3c(c2)[C@@H]2[C@@H](CCN2C(=O)CN2CCOCC2)[C@@H](CO)N3)cc1 | n | n | x | x | x | x | x
O=C(C[C@H]1CC[C@@H]2[C@H](COC[C@H](O)CN2C(=O)Nc2ccc(Cl)cc2)O1)NCCc1ccncc1 | 109 | n | x | n | n | n | n
COC(=O)c1ccccc1NC(=O)CSc1nc2ccc(C)cc2[nH]1 | x | x | n | x | x | x | x
C[C@H]1CN([C@@H](C)CO)S(=O)(=O)c2ccc(C#Cc3ccccc3)cc2O[C@@H]1CN(C)S(=O)(=O)c1cn(C)cn1 | u | n | n | 112 | n | 41 | 36
O=S(=O)(Cc1ccccc1)N1CCCCN2[C@H](C1)[C@H](c1ccc(-c3ccc(F)cc3)cc1)[C@@H]2CO | 110 | n | x | 101 | n | n | 105
